How the values were obtained:
washed platelets [1] = type: cell-based, human; conditions: intermediates 30 μM vs 2-MeSADP 0.04 μM
human platelets [2] = experiment: LTA: 2-MeSADP-stimulated platelet aggregation; type: cell-based; conditions: for effect on 2-MeSADP-stimulated platelet aggregation: 30 μM test compound, 30 nM 2-MeS-ADP, PRP
Procedure, shortened: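 In human PRP (300,000 cells/μl), aggregation was stimulated with 2-MeSADP (30 nM) with or without 30 μM test compound. Full 2-MeSADP concentration-response curves were run alone or after pre-incubation with 15 or 30 μM test compound. Values were normalised to 2-MeSADP alone and EC50 was derived from the curves; n=6.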

human platelets [3] = experiment: LTA with PRP: LPA-stimulated platelet aggregation; type: cell-based; conditions: 30 μM test compound pre-incubated, LPA 10 μM
Procedure, shortened: (§1)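 Turbidimetric light transmission aggregometry was run on human PRP normalised to 300,000 cells/μl. Platelets were pre-treated for 5 min with 30 μM test compound, then given 10 μM LPA. Shape change was taken from the traces (n=10). Aggregation was reported as mean platelet aggregation in % (n=8).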

P2Y12 receptor [4] = biological target: T1, P2Y12 receptor (Homo sapiens, UniProt Q9H244); experiment: [35S]GTPγS binding in isolated platelet membranes; type: biochemical
T1 sequence (Q9H244 whole entry): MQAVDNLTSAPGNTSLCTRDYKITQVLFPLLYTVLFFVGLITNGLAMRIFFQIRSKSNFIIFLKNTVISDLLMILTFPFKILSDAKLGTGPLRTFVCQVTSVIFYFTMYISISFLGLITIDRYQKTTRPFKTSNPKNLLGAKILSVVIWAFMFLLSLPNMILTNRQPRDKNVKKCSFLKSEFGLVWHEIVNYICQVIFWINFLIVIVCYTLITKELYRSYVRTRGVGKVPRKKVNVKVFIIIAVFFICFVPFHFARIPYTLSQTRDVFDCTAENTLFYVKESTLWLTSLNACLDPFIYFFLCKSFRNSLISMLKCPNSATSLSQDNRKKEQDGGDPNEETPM

human platelets [5] = experiment: LTA with PRP: epinephrine-mediated platelet aggregation; type: cell-based; conditions: 30 μM FPP, epinephrine 1 μM
Procedure, shortened: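 For light transmission aggregometry, human platelets were normalised to 300,000 cells/μl and exposed to 30 μM test compound before agonist. Epinephrine was added at 1 μM (n=15); the TRAP arm had n=7. Representative traces accompanied the bar data.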

P2Y12 receptor [6] = biological target: T1, P2Y12 receptor; experiment: [3H]PSB-0413 radioligand competition binding, Sf9 insect cell membranes; conditions: for rank order of potency at labelled binding sites: unpublished data of the authors
human platelets [7] = experiment: LTA with PRP: TRAP-mediated platelet aggregation; type: cell-based; conditions: 30 μM FPP, TRAP 15 μM
washed platelets [8] = experiment: Calcium flux assay on platelets; type: cell-based, human; conditions: 30 μM FPP
human platelets [9] = experiment: LTA with PRP: LPA-stimulated platelet shape change; type: cell-based
Procedure, shortened: as §1

How did the “antagonistic activity on platelets stimulated by 2-MeSADP” value (shortened to “antagonistic activity”) (washed platelets [1]) turn out when `CC(C)=CCOP(=O)(O)OP(=O)(O)O.N.N.N` [DMAPP, γ,γ-dimethylallyl pyrophosphate triammonium salt] was run?
Its value is “Only FPP displayed a statistically significant effect”.

With `CC(C)=CCC/C(C)=C/COP(=O)(O)OP(=O)(O)O.N.N.N` [GPP, trans-3,7-dimethyl-2,6-octadienyl pyrophosphate ammonium salt] as the compound, how does the “antagonistic activity” value (washed platelets [1]) read?
Its value is “Only FPP displayed a statistically significant effect”.

`CC(C)=CCCC(C)=CCCC(C)=CCOP(=O)(O)OP(=O)(O)O.N.N.N` [FPP, 3,7,11-Trimethyl-2,6,10-dodecatrien-1-yl pyrophosphate ammonium salt] was tested. Which “effect on 2-MeSADP-stimulated platelet aggregation” value (human platelets [2]) did it give?
The value was “clear, concentration-dependent inhibition”.

And the inhibition at 10 µM (human platelets [2]; Homo sapiens, Platelet, read-out: inhibition of 2-MeSADP-stimulated aggregation)?
The inhibition at 10 µM was 40 ± 5%.

And the “effect on LPA-stimulated platelet aggregation” value (human platelets [3])?
Its value is “no effect”.

And the IC50 (P2Y12 receptor [4])?
The IC50 was 45 µM.

What about the “effect of compound alone on [35S]GTPγS binding” value (P2Y12 receptor [4]; FPP 1 M alone (so in the source)) of the same compound?
The value was “small, but significant, increase”.

What about the “concentrations at which FPP independently stimulated [35S]GTPγS binding” value (P2Y12 receptor [4]; platelet membranes) of the same compound?
Its value is “below 6 μM”.

And the “antagonistic activity” value (washed platelets [1])?
The value was “statistically significant effect”.

What about the “effect on epinephrine-stimulated platelet aggregation” value (human platelets [5]) of the same compound?
Its value is “unaffected”.

What about the IC50 (P2Y12 receptor [6]) of the same compound?
Its IC50 is 65.8 µM.

And the “extent of inhibition of [3H]PSB-0413 binding” value (P2Y12 receptor [6])?
The value was “partial inhibition”.

And the “maximal inhibition of [3H]PSB-0413 binding” value (P2Y12 receptor [6]; very high concentrations)?
The value was 30–40%.

What about the “effect on TRAP-stimulated platelet aggregation” value (human platelets [7]) of the same compound?
Its value is “unaffected”.

And the “effect on ADP-stimulated calcium signalling” value (washed platelets [8]; 5 μM ADP)?
Its value is “no statistical significance”.

And the “effect on thrombin-stimulated calcium signalling” value (washed platelets [8]; thrombin 0.5 U/ml)?
Its value is “no statistical significance”.

What about the “effect on LPA-stimulated platelet shape change” value (human platelets [9]; 30 μM FPP, 10 μM LPA, p=0.017) of the same compound?
The value was “potentiated”.

What about the “platelet shape change, compound alone” value (human platelets [9]; FPP alone) of the same compound?
The value was “unable to show an effect”.

For `CC(C)=CCCC(C)=CCCC(C)=CCOP(=O)(O)O.N.N` [FMP, 3,7,11-trimethyl-2,6,10-dodecatrien-1-yl monophosphate ammonium salt], which “antagonistic activity” value (washed platelets [1]) is on record?
The value was “Only FPP displayed a statistically significant effect”.

With `Nc1c(S(=O)(=O)[O-])cc(Nc2ccc(Nc3ccccc3)c(S(=O)(=O)[O-])c2)c2c1C(=O)c1ccccc1C2=O.[Na+].[Na+]` [PSB-0739, 1-amino-4-[4-phenylamino-sulfophenylamino]-9,10-dioxo-9,10-dihydroanthracene-2-sulfonic acid disodium salt] as the compound, how does the “extent of inhibition of [3H]PSB-0413 binding” value (P2Y12 receptor [6]) read?
The value was “complete inhibition”.

What about the “rank order of potency at labelled binding sites” value (P2Y12 receptor [6]) of the same compound?
Its value is “PSB-0739 ([21], [22]). >2-methylthio-ADP > ADP”.

Which “antagonistic activity” value (washed platelets [1]) does the source give for `CC(C)=CCC/C(C)=C/CC/C(C)=C/CC/C(C)=C/COP(=O)(O)OP(=O)(O)O.N.N.N` [GGPP, all trans-3,7,11,15-tetra-methyl-2,6,10,14-hexadecatetraenyl pyrophosphate ammonium salt] here?
The value was “Only FPP displayed a statistically significant effect”.

Which “effect on 2-MeSADP-stimulated platelet aggregation” value (human platelets [2]) does the source give for `CCCCC/C=C\C/C=C\C/C=C\C/C=C\CCCC(=O)NCC(=O)O` [NAG, N-arachidonoylglycine, reference compound] here?
The value was “without effect”.

And the “effect on LPA-stimulated platelet aggregation” value (human platelets [3])?
The value was “No statistically significant inhibitory effect”.

For `Nc1ncnc2c1ncn2[C@@H]1O[C@H](COP(=O)(O)OP(=O)(O)O)[C@@H](O)[C@H]1O` [ADP, adenosine diphosphate], which “extent of inhibition of [3H]PSB-0413 binding” value (P2Y12 receptor [6]) is on record?
The value was “complete inhibition”.

What about the “rank order of potency at labelled binding sites” value (P2Y12 receptor [6]) of the same compound?
The value was “PSB-0739 ([21], [22]). >2-methylthio-ADP > ADP”.

With `CCCSc1nc(N[C@@H]2C[C@H]2c2ccc(F)c(F)c2)c2nnn([C@@H]3C[C@H](OCCO)[C@@H](O)[C@H]3O)c2n1` [ticagrelor, Ticagrelor, reference compound] as the compound, how does the “effect on 2-MeSADP dose response curve of [35S]GTPγS binding” value (P2Y12 receptor [4]; 60 nM ticagrelor) read?
The value was “right-shifted the dose response curve”.

And the “effect on FPP-stimulated [35S]GTPγS binding” value (P2Y12 receptor [4]; 10 μM ticagrelor)?
Its value is “readily blocked”.

How did the “antagonistic activity” value (washed platelets [1]) turn out when `C=C(C)CCOP(=O)(O)OP(=O)(O)O.N.N.N` [IPP, isopentenyl pyrophosphate triammonium salt] was run?
The value was “Only FPP displayed a statistically significant effect”.

Source: publication PMC3479660 (Thrombosis and haemostasis, 2012)
